Measurements as given in paper PMC10213863 (Cell Reports Medicine, 2023).

Tests used:
[1] = biological target: T1, TLR7 (Homo sapiens, UniProt Q9NYK1); assay: Isolated human pDC assay, ssRNA-driven IFN-α; assay type: cell-based; conditions: fixed dose of MHV370
T1 sequence (Q9NYK1 27-1049): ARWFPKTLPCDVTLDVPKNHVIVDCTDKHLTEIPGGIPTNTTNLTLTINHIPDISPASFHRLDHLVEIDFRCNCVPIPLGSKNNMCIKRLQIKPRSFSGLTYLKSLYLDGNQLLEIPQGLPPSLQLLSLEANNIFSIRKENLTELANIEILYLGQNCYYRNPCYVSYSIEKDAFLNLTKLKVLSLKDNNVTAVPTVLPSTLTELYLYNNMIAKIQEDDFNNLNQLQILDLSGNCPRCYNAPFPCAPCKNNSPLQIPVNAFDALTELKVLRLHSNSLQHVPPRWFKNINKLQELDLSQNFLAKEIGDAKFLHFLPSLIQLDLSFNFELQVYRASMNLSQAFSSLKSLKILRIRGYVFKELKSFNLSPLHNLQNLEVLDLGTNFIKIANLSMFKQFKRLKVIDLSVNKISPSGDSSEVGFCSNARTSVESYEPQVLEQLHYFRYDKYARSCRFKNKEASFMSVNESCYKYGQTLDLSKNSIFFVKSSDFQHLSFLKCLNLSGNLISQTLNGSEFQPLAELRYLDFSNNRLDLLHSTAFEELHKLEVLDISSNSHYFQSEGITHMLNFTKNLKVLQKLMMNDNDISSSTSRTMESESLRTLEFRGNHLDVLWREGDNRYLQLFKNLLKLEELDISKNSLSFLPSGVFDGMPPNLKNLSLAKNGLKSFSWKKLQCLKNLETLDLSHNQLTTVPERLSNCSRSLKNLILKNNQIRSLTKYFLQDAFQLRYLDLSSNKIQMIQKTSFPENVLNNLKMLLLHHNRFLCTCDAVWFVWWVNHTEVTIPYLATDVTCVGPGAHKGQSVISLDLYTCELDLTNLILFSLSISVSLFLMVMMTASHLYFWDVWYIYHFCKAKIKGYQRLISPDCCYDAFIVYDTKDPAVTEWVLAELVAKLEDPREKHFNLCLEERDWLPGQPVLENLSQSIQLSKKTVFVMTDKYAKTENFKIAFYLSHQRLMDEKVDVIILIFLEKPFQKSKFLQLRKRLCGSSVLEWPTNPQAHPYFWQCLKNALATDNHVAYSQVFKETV
Procedure, shortened: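 pDCs were negatively enriched from PBMCs and resuspended in RPMI1640 with 10 ng/mL recombinant human IL-3. They were pre-treated 30 min with test compound or 0.25% v/v DMSO. Stimulation was 20 h at 37°C, 5% CO2 with ssRNA40 (10 μg/mL plus 25 μg/mL DOTAP) or ODN2216 (0.3 μM). IFN-α in supernatants was read by AlphaLisa; viability by CellTiter-Glo.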

[2] = biological target: T1, TLR7; assay: Human whole blood assay, ssRNA-IFN-α; assay type: cell-based
Procedure, shortened: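 Fresh human blood or 129/Sv mouse blood was taken into citrate and diluted 1:1 with RPMI1640. It was pre-incubated 30 min at 37°C, 5% CO2 with increasing concentrations of test compound or 0.25% v/v DMSO (final). Blood was then stimulated with TLR agonists at doses from earlier work, or with R848 (3 μM), and cytokines were quantified. Viability was checked by ATPlite luminescence.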

[3] = biological target: T2, TLR8 (Homo sapiens, UniProt Q9NR97); assay: Human neutrophil ROS production, TL8-506 stimulation; assay type: cell-based
T2 sequence (Q9NR97 27-1041): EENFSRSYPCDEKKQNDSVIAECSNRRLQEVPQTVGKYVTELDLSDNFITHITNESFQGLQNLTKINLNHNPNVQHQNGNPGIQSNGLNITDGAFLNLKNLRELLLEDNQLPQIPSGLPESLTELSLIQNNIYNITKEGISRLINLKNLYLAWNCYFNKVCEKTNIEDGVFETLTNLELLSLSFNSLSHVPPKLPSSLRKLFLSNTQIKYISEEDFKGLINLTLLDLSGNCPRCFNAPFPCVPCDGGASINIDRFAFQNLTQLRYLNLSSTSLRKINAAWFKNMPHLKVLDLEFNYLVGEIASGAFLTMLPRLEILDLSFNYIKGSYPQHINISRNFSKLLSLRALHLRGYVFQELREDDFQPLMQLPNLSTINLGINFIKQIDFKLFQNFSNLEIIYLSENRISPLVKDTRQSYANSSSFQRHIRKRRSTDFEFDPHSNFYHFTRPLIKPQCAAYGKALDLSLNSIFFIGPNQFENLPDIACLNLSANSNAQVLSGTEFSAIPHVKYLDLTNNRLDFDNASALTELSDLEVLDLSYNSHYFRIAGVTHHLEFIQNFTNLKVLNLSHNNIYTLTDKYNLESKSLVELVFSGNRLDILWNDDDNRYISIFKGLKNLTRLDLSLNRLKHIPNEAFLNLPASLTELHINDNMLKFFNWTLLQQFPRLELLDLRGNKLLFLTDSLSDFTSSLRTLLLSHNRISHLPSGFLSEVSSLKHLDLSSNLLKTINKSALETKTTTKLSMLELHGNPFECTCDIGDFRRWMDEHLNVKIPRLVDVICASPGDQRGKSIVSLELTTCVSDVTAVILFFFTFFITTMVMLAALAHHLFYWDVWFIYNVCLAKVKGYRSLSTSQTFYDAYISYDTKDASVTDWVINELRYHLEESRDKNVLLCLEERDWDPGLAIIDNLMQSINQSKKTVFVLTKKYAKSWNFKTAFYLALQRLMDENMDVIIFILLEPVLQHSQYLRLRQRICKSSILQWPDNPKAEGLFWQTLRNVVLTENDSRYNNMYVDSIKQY
Procedure, shortened: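 Cells were pre-treated 30 min with increasing concentrations of test compound or 0.1% v/v DMSO. They were then stimulated 30 min at 37°C, 5% CO2 with TL8-506 or PMA (50 ng/mL). ROS was detected with 2 μM dihydrorhodamine for 15 min at 37°C and read by flow cytometry. Signals were normalized to vehicle; viability was checked by CellTiter-Glo.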

[4] = system: NZB/W F1 mice; assay: NZB/W F1 model repeated at a different site, therapeutic twice-daily oral dosing; assay type: in vivo, mouse
Procedure, shortened: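 This repeat NZB/W F1 study had three differences. Mice were included at dipstick proteinuria score 2 (0.3–1 mg/mL), proteinuria was scored by dipstick, and test compound was given orally b.i.d. rather than in food. Kidney IgM and IgG deposits were quantified as positively stained area over total section area on ten sections per mouse, then averaged.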

[5] = therapeutic b.i.d. p.o. after robust proteinuria

SMILES: Cc1cc(N2CCc3c(c(C)nn3CC34CCC(NC(=O)[C@@H]5COCCN5)(CC3)CC4)C2)c2cnn(C)c2n1 [MHV370, (S)-N-(4-((5-(1,6-dimethyl-1H-pyrazolo[3,4-b]pyridin-4-yl)-3-methyl-4,5,6,7-tetrahydro-1H-pyrazolo[4,3-c]pyridin-1-yl)methyl)bicyclo[2.2.2]octan-1-yl)morpholine-3-carboxamide]
- ssRNA-driven IFN-α responses from pDCs [1]: blocked
- IC50 [2]: 8.4 ± 1 nM
- IC50 [3]: 5.2 ± 1.5 nM
- IgM and IgG deposition in kidneys (histology) ([4]; therapeutic b.i.d. p.o.): substantially reduced
- proteinuria (dipstick score) [4, 5]: reduced proteinuria
- survival [4, 5]: increased survival
